Assay results from different studies.
Compare with care: the assays were run in different laboratories.
Matrix: plasma

The AUC(0-inf) of `CNCc1cc(-c2ccccc2F)n(S(=O)(=O)c2cccnc2)c1` is reported as 645 ng·h/mL (Sprague-Dawley rat; oral, 10 mg/kg).
With `COc1ccc(C(C)=O)c(O)c1` the AUC(0-inf) was 38600 ng·h/mL (male Sprague-Dawley rat; oral, 100 mg/kg).
The AUC(0-inf) of `COCCOC(=O)C1=C(C)NC(C)=C(C(=O)OC(C)C)C1c1cccc([N+](=O)[O-])c1` (centres unmarked) is reported as 502 ng·h/mL (male Sprague-Dawley rat; oral, 12 mg/kg).
`Oc1c(Br)cc(Cl)c2cccnc12` gave an AUC(0-inf) of 5300 ng·h/mL (Sprague-Dawley rat; subcutaneous, 10 mg/kg).
With `Cc1c(-c2ccccc2)cccc1N1C(=O)c2cc(CN[C@H](C(=O)O)C(C)O)c(OCc3cccc(C#N)c3)cc2C1=O` (some centres unmarked) the AUC(0-inf) was 100 ng·h/mL (Sprague-Dawley rat; oral, 50 mg/kg).
With `O=C(Nc1cc(F)c(F)c(F)c1)c1ccc(F)c(S(=O)(=O)NCc2cccc(B(O)O)c2)c1` the AUC(0-inf) was 246 ng·h/mL (male Sprague-Dawley rat; intravenous, 2 mg/kg).
With `COc1ccc2c(=O)n(C)c(-c3ccccc3)nc2c1` the AUC(0-inf) was 857 ng·h/mL (male Sprague-Dawley rat; intravenous, 2 mg/kg).
The AUC(0-inf) of `CCc1cc(C(=O)NC)c2nccc(N3CCc4c(cc(Cn5ccnc5)cc4-c4cn(C)nc4C(F)(F)F)C3=O)c2c1` is reported as 117000 ng·h/mL (male Sprague-Dawley rat; oral, 100 mg/kg).
`Oc1cc(O)cc(-c2cc3ccc(O)cc3o2)c1` gave an AUC(0-inf) of 932 ng·h/mL (male rat; intravenous, 5 mg/kg).
With `COc1cc2c3c(n(CCCN4CCOCC4)c(=O)c2cc1OC)-c1cc2c(cc1C3=O)OCO2` the AUC(0-inf) was 421 ng·h/mL (male Fischer 344 rat; intravenous, 24 mg/m², single dose).
`COc1ccc2c(Cc3ccccc3F)c3n(c(=O)c2c1OC)CCc1cc2c(cc1-3)OCO2` gave an AUC(0-inf) of 22700 ng·h/mL (rat; intravenous, 5 mg/kg).
With `CCc1cc(OC)c2nccc(N3CCc4c(cc(Cn5ccnc5)cc4-c4cn(C)nc4C(F)(F)F)C3=O)c2c1` the AUC(0-inf) was 955 ng·h/mL (male Sprague-Dawley rat; intravenous, 3 mg/kg).
With `CCOC(=O)[C@@]12C[C@@H]1[C@@H](n1ccc3c(NC)nc(C#Cc4ccc(Cl)s4)nc31)[C@H](O)[C@@H]2O` the AUC(0-inf) was 172 ng·h/mL (male Sprague-Dawley rat; oral, 3 mg/kg).
`COc1nc(-c2cc(C)c(N[C@@H](C)c3cc(F)cc(F)c3)nn2)ccc1-n1cnc(C)c1` has an AUC(0-inf) of 6710 ng·h/mL (male Sprague-Dawley rat; intravenous, 1 mg/kg, single dose).
